Screening results from PubChem BioAssay.
NadD inh: NadD (S. aureus) enzyme inhibition. purified NadD enzyme, colorimetric absorbance read-out. inhibition, % at 20 µM. 360,000 compounds, 0.78% hits. AID 602399; in the data active means inhibition above about 26%
TPT1 inhibitor: C. albicans TPT1 enzyme inhibition. recombinant caTPT1, FP RNA substrate dephosphorylation. inhibition, % at 5 µM. 300,000 compounds, 0.81% hits. AID 1962;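 active means inhibition above the mean of all tested compounds plus 3 SD, set per screening campaign, cut at about 24% in these data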;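 further: plate controls were DMSO alone for no effect and ferristatin control at 100 nM for full effect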
Rpn11 block: inhibitors of human proteasome Rpn11 | O00487 | human 26S proteasome, Ub4-pepOG fluorescence polarization; 20S core pre-blocked with epoxomicin | inhibition, % at 20 µM | 360,000 compounds, 0.59% hits;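 active means inhibition at 20 µM, scaled to each plate's controls, above about 33%, limit read from the data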
Target sequence (O00487 whole entry, looked up): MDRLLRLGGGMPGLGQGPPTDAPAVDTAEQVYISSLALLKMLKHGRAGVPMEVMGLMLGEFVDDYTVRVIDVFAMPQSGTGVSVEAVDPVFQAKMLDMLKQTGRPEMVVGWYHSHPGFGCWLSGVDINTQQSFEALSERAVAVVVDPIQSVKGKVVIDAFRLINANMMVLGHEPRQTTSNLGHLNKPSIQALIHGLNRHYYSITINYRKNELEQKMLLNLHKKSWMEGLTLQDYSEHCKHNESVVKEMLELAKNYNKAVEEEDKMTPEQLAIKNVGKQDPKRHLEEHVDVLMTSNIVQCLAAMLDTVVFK
PP1 inh: PP1-alpha (human) inhibition in PP5 counter-screen | 320,000 compounds, 0.9% hits | inhibition, % at 6.7 µM | P62136 | AID 2235 | purified PP1alpha, OMFP fluorescence;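 active means inhibition above the mean inhibition of all tested compounds plus 3 SD, computed separately for each screening campaign, cut at about 15% in these data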
Target sequence (P62136 whole entry, looked up): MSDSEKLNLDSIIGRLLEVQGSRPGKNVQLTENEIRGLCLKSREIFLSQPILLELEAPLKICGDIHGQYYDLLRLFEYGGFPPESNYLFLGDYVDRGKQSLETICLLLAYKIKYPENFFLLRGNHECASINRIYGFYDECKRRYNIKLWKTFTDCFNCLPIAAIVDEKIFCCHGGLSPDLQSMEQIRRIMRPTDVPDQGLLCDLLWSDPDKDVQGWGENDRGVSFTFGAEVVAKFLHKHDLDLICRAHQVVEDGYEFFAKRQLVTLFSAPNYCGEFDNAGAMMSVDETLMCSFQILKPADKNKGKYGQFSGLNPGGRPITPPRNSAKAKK
HNF4A DNA FP: change in binding of human HNF4 alpha to DNA | activity change, % at 10 µM | 360,000 compounds, 0.3% hits | HNF4a-FITC DNA binding, fluorescence polarization, 1 h | P41235; in the data active means activity change above about 30%, passing the limit was not always enough
CSN deneddyl inh: blocks human CSN-mediated cullin deneddylation; Purified CSN, SCF-Nedd8-OG deneddylation, fluorescence polarization; inhibition, % at 12.5 µM; 360,000 compounds, 0.38% hits;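 active means pattern-corrected inhibition above about 35%, with an unprinted fluorescence ratio check between 0.5 and 1.5, limit read from the data, passing the limit was not always enough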;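 further: 0% = enzyme with substrate and 100% = substrate without enzyme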
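Assay system: Purified human Csn5 enzyme expressed in HEK293T cells | Amount: Enzyme 0.24 nM | Measured by: Fluorescence polarization readout | Medium: Tris/NaCl/DTT buffer, pH 7.5 | Compound dosing: One concentration, 12.5 µM, 0.25% DMSO | Times: 90 min incubation of compound, enzyme and substrate at room temperature | Control set: no-enzyme wells high, enzyme-with-substrate wells low | Read-out: % inhibition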
PP1 confirm: human PP1 phosphatase inhibition, confirmation. inhibition, % at 6.7 µM. 1,900 compounds, 52% hits. shares compounds with PP1 inh. purified PP1alpha, OMFP substrate fluorescence;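 active means mean PP1 inhibition above a set limit taken from the earlier primary screen, cut at about 15% in these data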
PP5 inh counter: inhibits human PP5 phosphatase in PP1 counter-screen | shares compounds with PP1 inh | 1,900 compounds, 4% hits | inhibition, % at 6.7 µM | purified PP5c, OMFP fluorescence;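 active means mean PP5 inhibition over triplicate wells above about 9.5% taken from the earlier PP1 screen, limit read from the data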
An asterisk follows results filed as active; . = no result given. The list is not random: actives were taken first. Their share in the collection is about 2.7%.

SMILES	NadD inh	TPT1 inhibitor	Rpn11 block	PP1 inh	HNF4A DNA FP	CSN deneddyl inh	PP1 confirm	PP5 inh counter
CCOC(=O)c1cnc(-n2nc(C)cc2C)nc1NC1CCCCC1	4.4	-6.5	-3.4	55.2*	-0.3	-0.8	53.9*	0.7
CCCCNc1c(CCc2ccccc2)nc2nc(C)cc(C)n12	12.2	.	.	.	16.7	3.6	.	.
Cc1ccc(F)cc1C(=O)N1CCCC(c2cc(C(=O)NCc3ccccc3)no2)C1 (centres undefined)	-6.3	.	-1.1	.	2.3	2.7	.	.
CC[C@H](C)[C@@H](C(=O)NCCCCCCCCCCC(=O)N1CCN(C(=O)OC(C)(C)C)CC1)n1cc(CCCCN=C(NC(=O)OC(C)(C)C)NC(=O)OC(C)(C)C)nn1	.	-3.2	.	19.2*	.	.	30.1*	1.7
NNC(=O)c1ccc(COc2ccc3ccccc3c2)cc1	26.2	-0.6	-0.8	21.5*	-0.8	-0.2	9.2	-2.3
COC(=O)C(Cc1ccccc1)NC(=O)CNC(=O)c1ccccc1OC (centres undefined)	-4.1	-2.4	-0.3	-1.4	-4.6	5.8	.	.
O=C(COc1ccccc1)Nc1nnc(-c2ccccc2Cl)o1	4.8	2.0	-20.0	22.9*	-4.6	3.8	20.2*	-4.8
COc1ccc2nc(N3C(=O)C(O)=C(C(=O)c4ccco4)C3c3ccccc3OC)sc2c1 (centres undefined)	11.4	1.0	11.3	28.9*	0.7	1.8	20.3*	-1.9
c1ccc(Nc2nc(-c3ccccn3)cs2)cc1	7.0	6.1	2.7	49.6*	-2.3	-0.1	46.1*	3.2
CN1C(=CC=C2C=C(I)C(=O)C(I)=C2)C(C)(C)c2ccccc21	12.9	.	.	.	208.9	26.3	.	.
O=C(Nc1cc(S(=O)(=O)N2CCCCC2)ccc1Cl)c1ccccc1NS(=O)(=O)c1ccc(F)cc1	15.6	1.6	13.2	19.9*	-1.9	2.4	13.7	7.5
COCCCN(C(=O)C1=COCCO1)c1c(N)n(Cc2ccccc2)c(=O)[nH]c1=O	-5.6	.	5.2	.	0.0	3.0	.	.
CCc1nnc(NS(=O)(=O)c2ccc(NS(=O)(=O)c3ccccc3[N+](=O)[O-])cc2)s1	-2.7	0.2	1.9	-1.7	1.6	-4.4	.	.
CCC1CCCCN1CCCNC(=O)CNC(=O)c1nn(-c2ccc(OC)cc2)c(=O)c2ccccc12 (centres undefined)	-5.6	-3.4	3.5	-0.6	-1.1	0.1	.	.
Cc1ccccc1NC(=O)Cc1nc(COC(=O)CSc2ccc(F)cc2)cs1	-2.2	.	-3.8	.	2.5	0.7	.	.
Cc1cc(N2C(=O)C(O)=C(C(=O)c3ccc(C)o3)C2c2cccc(Cl)c2)no1 (centres undefined)	13.0	.	2.5	.	1.3	2.5	.	.
CCOC(=O)[C@]12CCCC=C1N(Cc1ccco1)C(=O)[C@H](CC(=O)NCCCN1CCCC1=O)C2	9.0	.	.	.	0.8	-3.7	.	.
CC1=NOC(=O)/C1=C/c1ccc(-c2ccc(Cl)cc2)o1	3.3	8.4	12.4	17.9*	-1.6	19.9	48.6*	-2.4
O=C(O)c1ccc(N/N=C/c2ccc(-c3cc(Cl)ccc3Cl)o2)cc1	11.4	6.9	1.0	17.9*	-30.5	3.9	19.0*	-2.7
Cc1nn(CCCC(=O)NCc2ccco2)c(=O)c2nn(-c3ccccc3)c(C)c12	-1.5	-0.5	-4.8	-3.3	1.9	-7.4	.	.
CN1CCN(C(=O)c2ccc3c(=O)n(Cc4ccco4)c(=S)[nH]c3c2)CC1	-3.1	-1.4	-3.5	-0.6	-2.7	-4.5	.	.
COC/C=C/C1=CC2=CC(=O)C(C)(OC(=O)c3cnc4ccccc4n3)C(=O)C2=CN1Cc1ccc(OC)cc1 (centres undefined)	12.6	-3.0	-20.4	18.4*	-9.3	-4.2	2.2	10.6*
Cc1cc(O)c(C(=O)/C=C/c2ccccc2)c(=O)o1	-4.8	.	21.6	.	2.9	11.0	.	.
COc1ccccc1/C=C1\SC(=S)N(CCC(=O)Nc2ccc(C(=O)O)c(O)c2)C1=O	14.2	-0.4	9.6	27.4*	-6.4	5.7	14.3	1.1
O=C1OC(=O)C2C1[C@@H]1CC[C@H]2O1 (some centres undefined)	4.6	-0.5	2.8	79.1*	0.6	0.2	65.9*	68.5*
SMILES	NadD inh	TPT1 inhibitor	Rpn11 block	PP1 inh	HNF4A DNA FP	CSN deneddyl inh	PP1 confirm	PP5 inh counter
CCN(CC(=O)Nc1c(F)cccc1F)C(=O)c1ccc(S(=O)(=O)N2CCC(C)CC2)cc1	0.9	.	-2.2	4.3	2.5	-4.5	.	.
CC1(C(=O)NS(=O)(=O)c2ccccc2Cl)CCN1C(=O)Cc1cccc2ccccc12 (centres undefined)	-5.7	.	-4.6	.	0.9	-2.5	.	.
Cc1ccccc1OCCC(=O)OCC(=O)NC(=O)c1ccccc1	-9.3	2.5	-4.5	22.5*	12.4	0.3	-1.2	-5.5
Fc1ccc2nc(-c3ccccc3)ccc2c1	-3.8	.	-2.9	.	-0.3	-4.9	.	.
COc1ccc(-c2cc(C(=O)Nc3ccc(S(=O)(=O)Nc4onc(C)c4C)cc3)c3ccccc3n2)cc1OC	19.1	-0.7	-0.5	-0.1	0.7	5.0	.	.
O=C(Nc1cccc(O)c1)C(Cc1ccccc1)N1C(=O)c2cccc3cccc(c23)C1=O (centres undefined)	5.4	4.1	7.0	18.6*	6.2	2.9	28.5*	1.0
O=C(CN1C(=O)NC2(CCCCC2)C1=O)Nc1cc(C(F)(F)F)ccc1N1CCCC1	-0.6	.	-5.2	.	2.1	4.9	.	.
COc1ccc(S(=O)(=O)c2c(C)c(NS(=O)(=O)c3ccccc3)cc(C)c2O)cc1	-9.6	2.2	3.9	20.7*	0.2	-0.5	0.4	0.9
O=C1NN(c2ccc(Cl)c(Cl)c2)C(=O)/C1=C/c1cccc(OC(=O)c2cccs2)c1	.	-1.2	.	27.2*	.	.	23.2*	-0.1
CCCCC(=O)NC(c1ccc(C(C)C)cc1)c1ccc2cccnc2c1O (centres undefined)	4.0	0.3	-1.4	22.9*	2.6	-1.8	20.9*	-6.8
CCn1c2ccccc2c2cc(NC(=O)COc3ccc(OC)cc3)ccc21	-2.4	4.2	3.2	1.7	-1.9	-0.2	.	.
CC1CCN(Cc2c(C(=O)N/N=C/c3ccccc3O)nnn2-c2nonc2N)CC1	13.0	-1.2	-0.3	21.9*	1.9	4.2	16.7*	-5.0
O=c1cc(CN2CCc3ccccc32)nc2sccn12	15.0	0.0	-20.6	24.0*	1.4	1.4	31.4*	-3.0
Cc1ccccc1OCCC(=O)OCC(=O)NCCc1ccccc1	-2.2	-3.0	-1.4	-4.3	2.0	-2.3	.	.
O=C(Cn1cnc([N+](=O)[O-])c1)NCCc1ccccc1	-0.4	-0.2	3.8	-3.1	-4.1	-2.6	.	.
